According to ChEMBL document CHEMBL2380239, “Novel ROS-activated agents utilize a tethered amine to selectively target acute myeloid leukemia” (Bioorg Med Chem Lett, 2013):
Values belong to the molecule of their own block, whether it stands above or below them.

Tests used:
[1] = system: HeLa; test: Cytotoxicity against human HeLa cells after 48 hrs by MTT assay; assay type: functional, cell-based
[2] = system: NCI-H23; test: Growth inhibition of human NCI-H23 cells after 48 hrs by sulforhodamine B assay; assay type: functional; conditions: NCI-H23, 48 h
Summary of the method: (§1)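 Run in the National Cancer Institute 60-cell-line panel screen. Viability was read by sulforhodamine B staining of total protein content, so it reflects cell number rather than metabolic activity. Values are reported as GI50.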

[3] = system: IGROV-1; test: Growth inhibition of human IGROV1 cells after 48 hrs by sulforhodamine B assay; assay type: functional; conditions: IGROV-1, 48 h; summary of the method: as §1
[4] = system: Hs-578T; test: Growth inhibition of human Hs578T cells after 48 hrs by sulforhodamine B assay; assay type: functional; summary of the method: as §1
[5] = system: DU-145; test: Growth inhibition of human DU145 cells after 48 hrs by sulforhodamine B assay; assay type: functional; conditions: DU-145, 48 h; summary of the method: as §1
[6] = system: MDA-MB-468; test: Growth inhibition of human MDA-MB-468 cells after 48 hrs by sulforhodamine B assay; assay type: functional; conditions: MDA-MB-468, 48 h; summary of the method: as §1
[7] = system: NCI-H322M; test: Growth inhibition of human NCI-H322M cells after 48 hrs by sulforhodamine B assay; assay type: functional; summary of the method: as §1
[8] = system: SW-620; test: Growth inhibition of human SW620 cells after 48 hrs by sulforhodamine B assay; assay type: functional; conditions: SW-620, 48 h
Summary of the method: (§2)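 Run within the National Cancer Institute 60-cell-line panel. Viability was read by sulforhodamine B staining of total cellular protein, as a measure of cell number rather than metabolic activity. GI50 values were taken from the panel data.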

[9] = system: OVCAR-5; test: Growth inhibition of human OVCAR5 cells after 48 hrs by sulforhodamine B assay; assay type: functional; conditions: OVCAR-5, 48 h; summary of the method: as §1
[10] = system: 786-0; test: Growth inhibition of human 786-0 cells after 48 hrs by sulforhodamine B assay; assay type: functional; conditions: 786-0, 48 h; summary of the method: as §1
[11] = system: SNB-19; test: Growth inhibition of human SNB19 cells after 48 hrs by sulforhodamine B assay; assay type: functional; conditions: SNB-19, 48 h; summary of the method: as §2
[12] = system: A498; test: Growth inhibition of human A498 cells after 48 hrs by sulforhodamine B assay; assay type: functional; conditions: A498, 48 h; summary of the method: as §1
[13] = system: MDA-MB-231; test: Growth inhibition of human MDA-MB-231 cells after 48 hrs by sulforhodamine B assay; assay type: functional; conditions: MDA-MB-231, 48 h; summary of the method: as §1
[14] = system: NCI-H460; test: Growth inhibition of human NCI-H460 cells after 48 hrs by sulforhodamine B assay; assay type: functional; conditions: NCI-H460, 48 h; summary of the method: as §1
[15] = system: OVCAR-3; test: Growth inhibition of human OVCAR3 cells after 48 hrs by sulforhodamine B assay; assay type: functional; conditions: OVCAR-3, 48 h; summary of the method: as §1
[16] = system: UACC-257; test: Growth inhibition of human UACC257 cells after 48 hrs by sulforhodamine B assay; assay type: functional; conditions: UACC-257, 48 h; summary of the method: as §2
[17] = system: SK-MEL-5; test: Growth inhibition of human SK-MEL-5 cells after 48 hrs by sulforhodamine B assay; assay type: functional; conditions: SK-MEL-5, 48 h; summary of the method: as §1
[18] = system: U-251; test: Growth inhibition of human U251 cells after 48 hrs by sulforhodamine B assay; assay type: functional; conditions: U-251, 48 h; summary of the method: as §2
[19] = Therapeutic index, ratio of IC50 for human CD34-positive blood stem/progenitor cells to IC50 for human MA9.3 cells; conditions: CD34-positive blood stem/progenitor cells versus MA9.3 cells, read-out: Ratio IC50
Summary of the method: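 Cytotoxicity was measured in parallel on non-cancerous human CD34+ blood stem/progenitor cells (UCB) and on the MA9.3 AML line, which was made by introducing the MLL-AF9 oncogene into human CD34+ cells. The index is IC50 in CD34+ cells divided by IC50 in MA9.3, reported as mean ± error.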

[20] = system: SF-539; test: Growth inhibition of human SF539 cells after 48 hrs by sulforhodamine B assay; assay type: functional; conditions: SF-539, 48 h; summary of the method: as §1
[21] = Cytotoxicity against human CD34-positive blood stem/progenitor cells after 48 hrs by MTT assay; assay type: cell-based
Summary of the method: (§3)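 Non-transformed human CD34+ blood stem/progenitor cells from umbilical cord blood were run alongside MA9.3, an AML line made by introducing the MLL-AF9 oncogene into human CD34+ cells. IC50 was determined on each cell type. Therapeutic index is the ratio between the MA9.3 and CD34+ IC50 values.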

[22] = system: SF-268; test: Growth inhibition of human SF268 cells after 48 hrs by sulforhodamine B assay; assay type: functional; conditions: SF-268, 48 h; summary of the method: as §1
[23] = system: HCT-116; test: Growth inhibition of human HCT116 cells after 48 hrs by sulforhodamine B assay; assay type: functional; conditions: HCT-116, 48 h; summary of the method: as §1
[24] = system: RPMI-8226; test: Growth inhibition of human RPMI8226 cells after 48 hrs by sulforhodamine B assay; assay type: functional; conditions: RPMI-8226, 48 h; summary of the method: as §1
[25] = system: PC-3; test: Growth inhibition of human PC3 cells after 48 hrs by sulforhodamine B assay; assay type: functional; conditions: PC-3, 48 h; summary of the method: as §1
[26] = system: SNB-75; test: Growth inhibition of human SNB75 cells after 48 hrs by sulforhodamine B assay; assay type: functional; conditions: SNB-75, 48 h; summary of the method: as §2
[27] = system: Malme-3M; test: Growth inhibition of human MALME-3M cells after 48 hrs by sulforhodamine B assay; assay type: functional; summary of the method: as §1
[28] = system: SK-MEL-2; test: Growth inhibition of human SK-MEL-2 cells after 48 hrs by sulforhodamine B assay; assay type: functional; conditions: SK-MEL-2, 48 h; summary of the method: as §1
[29] = Growth inhibition of human EKVX cells after 48 hrs by sulforhodamine B assay; assay type: functional; summary of the method: as §1
[30] = system: OVCAR-4; test: Growth inhibition of human OVCAR4 cells after 48 hrs by sulforhodamine B assay; assay type: functional; conditions: OVCAR-4, 48 h; summary of the method: as §1
[31] = Growth inhibition of human HCC2998 cells after 48 hrs by sulforhodamine B assay; assay type: functional; conditions: HCC 2998, 48 h; summary of the method: as §1
[32] = system: ACHN; test: Growth inhibition of human ACHN cells after 48 hrs by sulforhodamine B assay; assay type: functional; summary of the method: as §1
[33] = system: UO-31; test: Growth inhibition of human UO31 cells after 48 hrs by sulforhodamine B assay; assay type: functional; conditions: UO-31, 48 h; summary of the method: as §2
[34] = system: T47D; test: Growth inhibition of human T47D cells after 48 hrs by sulforhodamine B assay; assay type: functional; summary of the method: as §2
[35] = system: SF-295; test: Growth inhibition of human SF295 cells after 48 hrs by sulforhodamine B assay; assay type: functional; conditions: SF-295, 48 h; summary of the method: as §1
[36] = system: BT-549; test: Growth inhibition of human BT549 cells after 48 hrs by sulforhodamine B assay; assay type: functional; conditions: BT-549, 48 h; summary of the method: as §1
[37] = system: RXF 393; test: Growth inhibition of human RXF393 cells after 48 hrs by sulforhodamine B assay; assay type: functional; conditions: RXF 393, 48 h; summary of the method: as §1
[38] = system: KM12; test: Growth inhibition of human KM12 cells after 48 hrs by sulforhodamine B assay; assay type: functional; conditions: KM12, 48 h; summary of the method: as §1
[39] = system: CAKI-1; test: Growth inhibition of human CAKI-1 cells after 48 hrs by sulforhodamine B assay; assay type: functional; conditions: CAKI-1, 48 h; summary of the method: as §1
[40] = system: SK-MEL-28; test: Growth inhibition of human SK-MEL-28 cells after 48 hrs by sulforhodamine B assay; assay type: functional; conditions: SK-MEL-28, 48 h; summary of the method: as §1
[41] = system: MOLT-4; test: Growth inhibition of human MOLT4 cells after 48 hrs by sulforhodamine B assay; assay type: functional; conditions: MOLT-4, 48 h; summary of the method: as §1
[42] = system: HT-29; test: Growth inhibition of human HT-29 cells after 48 hrs by sulforhodamine B assay; assay type: functional; conditions: HT-29, 48 h; summary of the method: as §1
[43] = system: NCI-H226; test: Growth inhibition of human NCI-H226 cells after 48 hrs by sulforhodamine B assay; assay type: functional; conditions: NCI-H226, 48 h; summary of the method: as §1
[44] = system: MCF7; test: Growth inhibition of human MCF7 cells after 48 hrs by sulforhodamine B assay; assay type: functional; conditions: MCF7, 48 h; summary of the method: as §1
[45] = system: MDA-MB-435; test: Growth inhibition of human MDA-MB-435 cells after 48 hrs by sulforhodamine B assay; assay type: functional; conditions: MDA-MB-435, 48 h; summary of the method: as §1
[46] = system: SK-OV-3; test: Growth inhibition of human SKOV3 cells after 48 hrs by sulforhodamine B assay; assay type: functional; conditions: SK-OV-3, 48 h; summary of the method: as §1
[47] = system: HCT-15; test: Growth inhibition of human HCT15 cells after 48 hrs by sulforhodamine B assay; assay type: functional; conditions: HCT-15, 48 h; summary of the method: as §1
[48] = system: COLO 205; test: Growth inhibition of human COLO205 cells after 48 hrs by sulforhodamine B assay; assay type: functional; conditions: COLO 205, 48 h; summary of the method: as §1
[49] = Growth inhibition of human NCI-ADR-RES cells after 48 hrs by sulforhodamine B assay; assay type: functional; summary of the method: as §1
[50] = system: SR; test: Growth inhibition of human SR cells after 48 hrs by sulforhodamine B assay; assay type: functional; summary of the method: as §2
[51] = Cytotoxicity against human MA9.3 cells after 48 hrs by MTT assay; assay type: functional, cell-based; summary of the method: as §3
[52] = system: SN12C; test: Growth inhibition of human SN12C cells after 48 hrs by sulforhodamine B assay; assay type: functional; summary of the method: as §2
[53] = system: M14; test: Growth inhibition of human M14 cells after 48 hrs by sulforhodamine B assay; assay type: functional; conditions: M14, 48 h; summary of the method: as §1
[54] = system: NCI-H522; test: Growth inhibition of human NCI-H522 cells after 48 hrs by sulforhodamine B assay; assay type: functional; conditions: NCI-H522, 48 h; summary of the method: as §1
[55] = system: LOX IMVI; test: Growth inhibition of human LOXIMVI cells after 48 hrs by sulforhodamine B assay; assay type: functional; summary of the method: as §1
[56] = system: HOP-62; test: Growth inhibition of human HOP62 cells after 48 hrs by sulforhodamine B assay; assay type: functional; conditions: HOP-62, 48 h; summary of the method: as §1
[57] = system: UACC-62; test: Growth inhibition of human UACC62 cells after 48 hrs by sulforhodamine B assay; assay type: functional; conditions: UACC-62, 48 h; summary of the method: as §2
[58] = system: HOP-92; test: Growth inhibition of human HOP92 cells after 48 hrs by sulforhodamine B assay; assay type: functional; conditions: HOP-92, 48 h; summary of the method: as §1

Compound: CC(C)N(CCOc1ccc(O)cc1)c1ccccc1
- IC50 [1]: 53 µM

- GI50 [2]: 2.1 µM
- GI50 [5]: 3.2 µM
- GI50 [6]: 10 µM
- GI50 [7]: 11 µM
- GI50 [8]: 10 µM
- GI50 [9]: 11.5 µM
- GI50 [10]: 3.6 µM
- GI50 [13]: 0.9 µM
- GI50 [14]: 2.2 µM
- GI50 [15]: 4.2 µM
- GI50 [17]: 2.6 µM
- GI50 [18]: 3 µM
- GI50 [23]: 4.1 µM
- GI50 [24]: 3.8 µM
- GI50 [25]: 6 µM
- GI50 [28]: 11.8 µM
- GI50 [30]: 10.5 µM
- GI50 [32]: 0.4 µM
- GI50 [34]: 10.2 µM
- GI50 [36]: 6.6 µM
- GI50 [40]: 14.8 µM
- GI50 [41]: 1.3 µM
- GI50 [42]: 14.5 µM
- GI50 [43]: 11.2 µM
- GI50 [44]: 2.2 µM
- GI50 [45]: 2.6 µM
- GI50 [46]: 7.2 µM
- GI50 [47]: 10 µM
- GI50 [48]: 20 µM
- GI50 [54]: 2 µM
Compound: Oc1ccc(OCCN(CCOc2ccc(O)cc2)c2ccccc2)cc1
- GI50 [3]: 3.6 µM
- GI50 [4]: 14.5 µM
- GI50 [11]: 11.2 µM
- GI50 [12]: 5.3 µM
- GI50 [16]: 12.6 µM
- selectivity ratio [19]: 5.3
- IC50 [1]: 11 µM
- GI50 [20]: 2.8 µM
- IC50 [21]: 16 µM
- GI50 [22]: 3.2 µM
- GI50 [26]: 5.3 µM
- GI50 [27]: 2.2 µM
- GI50 [29]: 5.8 µM
- GI50 [31]: 4.7 µM
- GI50 [33]: 1.5 µM
- GI50 [35]: 2.1 µM
- GI50 [37]: 2.6 µM
- GI50 [38]: 4.7 µM
- GI50 [39]: 0.4 µM
- GI50 [49]: 1.2 µM
- GI50 [50]: 0.5 µM
- IC50 [51]: 3 µM
- GI50 [52]: 4.7 µM
- GI50 [53]: 1.6 µM
- GI50 [55]: 2.2 µM
- GI50 [56]: 8.9 µM
- GI50 [57]: 2.9 µM
- GI50 [58]: 3.7 µM
